Common to all, as to format: functional, tissue-based
The target in assay [1] is T1, Progesterone receptor (Rattus norvegicus) (UniProt Q63449).
T1 sequence (whole entry): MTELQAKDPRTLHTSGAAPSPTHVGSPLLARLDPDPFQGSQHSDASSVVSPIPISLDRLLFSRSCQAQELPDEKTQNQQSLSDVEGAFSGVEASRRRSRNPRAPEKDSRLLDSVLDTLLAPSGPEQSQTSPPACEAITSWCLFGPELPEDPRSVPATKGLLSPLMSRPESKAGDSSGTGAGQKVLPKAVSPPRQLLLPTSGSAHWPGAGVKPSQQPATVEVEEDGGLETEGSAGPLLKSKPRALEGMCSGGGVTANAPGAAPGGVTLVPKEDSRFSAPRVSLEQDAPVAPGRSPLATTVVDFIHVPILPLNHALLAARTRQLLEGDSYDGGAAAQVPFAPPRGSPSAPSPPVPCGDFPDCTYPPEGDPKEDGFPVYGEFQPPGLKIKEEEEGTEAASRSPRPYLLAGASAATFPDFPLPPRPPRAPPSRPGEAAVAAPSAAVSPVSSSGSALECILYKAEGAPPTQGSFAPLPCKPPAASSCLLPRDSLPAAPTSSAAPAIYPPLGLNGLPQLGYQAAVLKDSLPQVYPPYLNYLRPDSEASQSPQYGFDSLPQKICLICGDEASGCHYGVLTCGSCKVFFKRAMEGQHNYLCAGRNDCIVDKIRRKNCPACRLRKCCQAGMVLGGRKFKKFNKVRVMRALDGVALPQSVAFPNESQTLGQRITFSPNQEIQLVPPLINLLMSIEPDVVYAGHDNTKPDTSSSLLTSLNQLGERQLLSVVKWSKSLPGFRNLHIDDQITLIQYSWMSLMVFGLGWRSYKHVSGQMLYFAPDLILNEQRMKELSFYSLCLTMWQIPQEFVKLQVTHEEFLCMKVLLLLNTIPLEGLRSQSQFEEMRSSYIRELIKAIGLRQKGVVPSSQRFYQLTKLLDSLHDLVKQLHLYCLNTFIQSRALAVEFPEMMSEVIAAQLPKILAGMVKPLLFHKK
As to the kind of experiment: Tissue distribution in brain 1 hr after [18F]4 injection into estrogen-primed immature rats at normal dose. The method in brief:
(§1)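 Female Sprague-Dawley rats, 23 days old, primed with estradiol 5 μg s.c. in 20% ethanol/sunflower oil on two days and used 24 h later. Under ether, they received 51 μCi tracer (30 Ci/mmol) iv via the tail vein in 0.1 mL 10% ethanol/saline. Killed by decapitation at 1 h; tissues weighed and gamma-counted. Results as %ID/g or tissue ratios, mean ± SD, n = 5.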

Assay [2] addresses T1, Progesterone receptor (Rattus norvegicus). As to the kind of experiment: Tissue distribution in uterus/blood 3 hr after [18F]4 injection into estrogen-primed immature rats at low dose.
For assay [3] the target is unchanged. As to the kind of experiment: Tissue distribution in liver 1 hr after [18F]4 injection into estrogen-primed immature rats at normal dose. The gist of the method: as §1
Assay [4] has the same target. Put plainly: Tissue distribution in brain 3 hr after [18F]4 injection into estrogen-primed immature rats. The method in brief: (§2)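 Immature female Sprague-Dawley rats, estradiol-primed (5 μg s.c. in 20% ethanol/sunflower oil, two successive days, used 24 h later). Tracer (30 Ci/mmol) in 10% ethanol/saline was injected iv into the tail vein under ether anesthesia. Animals were decapitated 3 h postinjection; organs weighed and gamma-counted. %ID/g, mean ± SD, n = 5.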

Assay [5] shares this target. As to the kind of experiment: Tissue distribution in uterus/blood 1 hr after [18F]4 injection into estrogen-primed immature rats co-injected with uterine uptake blocker (ORG 2058). The method in brief: (§3)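 Blocking group: estrogen-primed immature female Sprague-Dawley rats (estradiol 5 μg s.c. ×2 days, used 24 h later). ORG 2058 18 μg was co-injected with the tracer dose iv via tail vein, 0.2 mL injection volume in 10% ethanol/saline. Killed 1 h later; tissues weighed and gamma-counted. Results as %ID/g or ratios, mean ± SD, n = 5.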

Assay [6] has the same target. As to the kind of experiment: Tissue distribution in uterus 1 hr after [18F]4 injection into estrogen-primed immature rats at normal dose. The method in brief: as §1
Assay [7] has the same target. As to the kind of experiment: Tissue distribution in blood 1 hr after [18F]4 injection into estrogen-primed immature rats co-injected uterine uptake blocker (ORG 2058). The gist of the method:
as §3

For assay [8] the target is unchanged. Put plainly: Tissue distribution in ovaries 1 hr after [18F]4 injection into estrogen-primed immature rats at low dose. As to conditions: Female gonad. The method in brief:
(§4)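 Estrogen-primed immature female Sprague-Dawley rats (estradiol 5 μg s.c. daily ×2, used 24 h later) were given a reduced tracer dose of 30 μCi in 0.04 mL 10% ethanol/saline, tail vein iv, under ether. Decapitated at 1 h; organs weighed and gamma-counted. Results as %ID/g or uterus/tissue ratio, mean ± SD, n = 5.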

For assay [9] the target is unchanged. As to the kind of experiment: Tissue distribution in bone 1 hr after [18F]4 injection into estrogen-primed immature rats at normal dose. As to conditions: Bone element. The method in brief:
as §1

For assay [10] the target is unchanged. Put plainly: Tissue distribution in ovaries 1 hr after [18F]4 injection into estrogen-primed immature rats at normal dose. As to conditions: Female gonad. The method in brief:
as §1

Assay [11] has the same target. Put plainly: Tissue distribution in uterus 3 hr after [18F]4 injection into estrogen-primed immature rats. The gist of the method:
as §2

Assay [12] has the same target. Put plainly: Tissue distribution in uterus/muscle 3 hr after [18F]4 injection into estrogen-primed immature rats. The gist of the method:
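Immature female Sprague-Dawley rats (23 days old) were primed with 5 μg estradiol in 20% ethanol/sunflower oil s.c. on two successive days and used 24 h after the last injection. The 18F tracer (51 μCi, specific activity 30 Ci/mmol) in 10% ethanol/saline was given iv in the tail vein under ether anesthesia. Rats were decapitated at 3 h, and organs were weighed and gamma counted. Ratio of %ID/g, n = 5.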

The target is the same in assay [13]. As to the kind of experiment: Tissue distribution in lung 3 hr after [18F]4 injection into estrogen-primed immature rats. The gist of the method:
as §2

The target is the same in assay [14]. Put plainly: Tissue distribution in liver 1 hr after [18F]4 injection into estrogen-primed immature rats co-injected with uterine uptake blocker (ORG 2058). The gist of the method:
as §3

Assay [15] shares this target. Put plainly: Tissue distribution in muscle 1 hr after [18F]4 injection into estrogen-primed immature rats at low dose. The gist of the method: as §4
Assay [16] has the same target. Put plainly: Tissue distribution in lung 1 hr after [18F]4 injection into estrogen-primed immature rats co-injected with uterine uptake blocker (ORG 2058). The method in brief:
as §3

The target is the same in assay [17]. Put plainly: Tissue distribution in uterus/muscle 1 hr after [18F]4 injection into estrogen-primed immature rats at normal dose. The method in brief: as §1
The target is the same in assay [18]. As to the kind of experiment: Tissue distribution in blood 1 hr after [18F]4 injection into estrogen-primed immature rats at low dose. The method in brief: as §4
The target is the same in assay [19]. As to the kind of experiment: Tissue distribution in bone 1 hr after [18F]-4 injection into estrogen-primed immature rats co-injected with uterine uptake blocker (ORG 2058). The settings on record: Bone element. The method in brief: as §3

The structures appear in SMILES notation.

Regarding `C[C@@]1(c2ccc(F)cc2)O[C@@H]2CC3C4CCC5=CC(=O)CC[C@@H]5C4CC[C@]3(C)[C@]2(C(=O)CO)O1` (stereo partly drawn), the Injected dose/g in assay [1] is 0.34%; in assay [3], 4.25%; in [4], 0.06%; in [6], 3.65%; in assay [7] it was 0.23%; in assay [8], 2.66%. Besides, the Injected dose/g in assay [9] turned out to be 0.62%; in [10] it was 2.8%; in [11] it was 3.86%; in assay [13], 0.22%; in assay [14], 3.56%; in assay [15] it was 0.464%. The Injected dose/g in [16] came to 0.54%; in assay [18] it was 0.28%; in assay [19], 0.6%. The results for the uterus/blood ratio in assay [2] and in [5] were 38 and 3.69, respectively. Moreover, the uterus/muscle ratio was found to be 27.9 in assay [12] and 8.2 in assay [17].
Turning to `CC(=O)[C@@]12O[C@](C)(c3ccc(F)cc3)O[C@@H]1CC1C3CCC4=CC(=O)CC[C@]4(C)C3CC[C@@]12C` (stereo partly drawn), the Injected dose/g in [1] worked out at 0.56%; in assay [3], 3.41%; in [4], 0.2%; in assay [6], 3.08%; in [7], 0.43%; in [8], 3.68%. Moreover, the Injected dose/g in [9] was 1.76%; in assay [10], 3.93%; in [11], 2.13%; in [13] it was 0.91%; in assay [14], 3.16%; in assay [15], 0.82%. In addition, the Injected dose/g came out at 1.26% in assay [16], 0.52% in assay [18] and 1.44% in [19]. Besides, the uterus/blood ratio in assay [2] came out at 7.57; in [5], 3.06. Moreover, the uterus/muscle ratio in assay [12] turned out to be 4.61; in assay [17], 3.85.

Values taken from ChEMBL document CHEMBL1126647, “Fluorine-18-labeled progestin ketals: synthesis and target tissue uptake selectivity of potential imaging agents for receptor-positive breast tumors” (J Med Chem, 1993).
